Our source for the Control, Ki and Km values is ChEMBL document CHEMBL1135827, “Enhancement of nucleoside cytotoxicity through nucleotide prodrugs” (J Med Chem, 2002).

Data set [1] concerns CCRF-CEM. Put plainly: Percent control of protein synthesis in CEM cells. Format: functional, Homo sapiens. The essentials: (§1)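 CEM cells (RPMI 1640, 10% FBS) incubated with 29 μM or 35 μM compound (± 10 μM dCF). [3H]thymidine, [3H]uridine or [3H]leucine added 30 min after drug; samples at 1, 2 and 4 h after label. Acid-precipitable radioactivity measured; RNA taken as total acid-precipitable minus alkali-stable/acid-precipitable (DNA) fraction. Expressed as percent of control; repeated twice.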

Data set [2] relates to CCRF-CEM. Put plainly: Percent control of DNA synthesis in CEM cells. Format: functional, Homo sapiens. The gist of the method: as §1
The test system of data set [3] is CCRF-CEM. Put plainly: Percent control of RNA synthesis in CEM cells. Format: functional, Homo sapiens. The essentials:
as §1

Data set [4] deals with T1, DNA polymerase alpha catalytic subunit (Homo sapiens, UniProt P09884).
T1 sequence (P09884 whole entry): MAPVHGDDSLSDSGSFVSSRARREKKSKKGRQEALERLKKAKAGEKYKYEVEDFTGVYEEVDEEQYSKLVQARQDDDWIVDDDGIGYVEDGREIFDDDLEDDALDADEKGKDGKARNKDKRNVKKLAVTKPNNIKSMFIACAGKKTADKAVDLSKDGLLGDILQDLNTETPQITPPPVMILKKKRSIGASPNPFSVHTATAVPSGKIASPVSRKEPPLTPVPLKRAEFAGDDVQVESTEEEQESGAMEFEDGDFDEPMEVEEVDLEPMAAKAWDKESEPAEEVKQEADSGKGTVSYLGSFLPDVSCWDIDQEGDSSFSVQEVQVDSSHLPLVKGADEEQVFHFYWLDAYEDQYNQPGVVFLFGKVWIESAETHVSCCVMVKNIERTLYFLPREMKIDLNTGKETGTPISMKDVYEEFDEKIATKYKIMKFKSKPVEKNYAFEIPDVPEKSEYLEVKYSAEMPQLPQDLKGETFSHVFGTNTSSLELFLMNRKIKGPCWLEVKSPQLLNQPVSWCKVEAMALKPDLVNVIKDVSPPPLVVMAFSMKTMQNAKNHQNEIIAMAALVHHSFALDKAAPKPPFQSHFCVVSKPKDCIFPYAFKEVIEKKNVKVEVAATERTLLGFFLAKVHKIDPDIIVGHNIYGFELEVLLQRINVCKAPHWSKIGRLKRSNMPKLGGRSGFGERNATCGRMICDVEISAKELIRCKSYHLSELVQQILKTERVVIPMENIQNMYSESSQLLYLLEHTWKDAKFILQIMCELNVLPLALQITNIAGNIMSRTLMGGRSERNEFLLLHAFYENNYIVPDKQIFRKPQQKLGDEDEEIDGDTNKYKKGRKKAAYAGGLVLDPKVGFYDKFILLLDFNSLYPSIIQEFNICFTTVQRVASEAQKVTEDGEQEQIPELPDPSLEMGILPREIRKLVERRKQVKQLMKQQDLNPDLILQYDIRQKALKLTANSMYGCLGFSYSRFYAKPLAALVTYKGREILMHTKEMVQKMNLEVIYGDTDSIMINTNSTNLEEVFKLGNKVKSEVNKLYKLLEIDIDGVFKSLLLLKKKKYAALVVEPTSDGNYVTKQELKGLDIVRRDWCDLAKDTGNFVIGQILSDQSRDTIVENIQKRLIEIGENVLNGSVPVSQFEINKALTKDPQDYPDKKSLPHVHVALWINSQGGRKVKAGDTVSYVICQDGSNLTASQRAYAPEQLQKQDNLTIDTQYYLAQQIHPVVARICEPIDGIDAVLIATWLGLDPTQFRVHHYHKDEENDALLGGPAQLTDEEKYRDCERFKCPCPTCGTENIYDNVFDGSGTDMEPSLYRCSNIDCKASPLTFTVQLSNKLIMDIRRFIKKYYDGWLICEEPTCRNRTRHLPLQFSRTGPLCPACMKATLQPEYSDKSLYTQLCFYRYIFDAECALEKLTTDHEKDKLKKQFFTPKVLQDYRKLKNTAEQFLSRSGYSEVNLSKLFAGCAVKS
Put plainly: Ability to inhibit the incorporation of dATP into DNA by DNA polymerase alpha. The essentials:
(§2)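 DNA polymerase α purified 52-fold from CEM cells (specific activity 120 nmol/mg/hr). 50 μL reactions: 50 mM Tris pH 8.0, 1 mg/mL BSA, 10 mM MgCl2, 1 mM DTT, 100 μg/mL activated DNA, 100 μM each dTTP and dCTP, 10 μM [3H]dGTP, dATP 0–100 μM. 1 h at 37 °C; TCA/ethanol-washed glass-fiber filters counted. Ki from slopes of Lineweaver–Burk lines vs inhibitor, three inhibitor concentrations.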

Substrate in data set [5]: Nc1ncnc2c1ncn2[C@H]1C[C@H](O)[C@@H](COP(=O)(O)OP(=O)(O)OP(=O)(O)O)O1
As to the kind of experiment: Km value with DNA polymerase alpha. Format: functional. The essentials:
as §2

Turning to `CC(C)(C)C(=O)OCOP(=O)(OCOC(=O)C(C)(C)C)OC[C@H]1O[C@@H](n2c(Br)nc3c(N)ncnc32)C[C@@H]1O`, the Control in the data set with CCRF-CEM [1] stood at 94%; with CCRF-CEM [2], 53%; in the data set with CCRF-CEM [3], 14%.

As for `CC(C)(C)C(=O)OCOP(=O)(OCOC(=O)C(C)(C)C)OC[C@H]1O[C@@H](n2nnc3c(N)ncnc32)C[C@H]1O.OC[C@H]1O[C@@H](n2cnc3c2NC=NC[C@H]3O)C[C@@H]1O`, the Control is reported as 98% in the data set on CCRF-CEM [1], 11% in the data set with CCRF-CEM [2] and 3% with CCRF-CEM [3].

One may read the Ki as the dissociation constant of the complex between target and ligand, obtained from inhibition or displacement. Read a low Ki as higher affinity. The molecule `CC(C)(C)C(=O)OCOP(=O)(OCOC(=O)C(C)(C)C)OC[C@H]1O[C@@H](n2nnc3c(N)ncnc32)C[C@H]1O` displayed a Ki in data set [4] of 156 µM. Moreover, the values for the Control in the data set with CCRF-CEM [1], with CCRF-CEM [2] and in the data set on CCRF-CEM [3] were 95%, 11% and 3%, respectively.

B1: DNA polymerase alpha catalytic subunit (Homo sapiens), P09884 (protein)
chain: T1 sequence (P09884 whole entry)
A word on the Km: it is the concentration of substrate that gives half-maximal velocity. Consider B1, for which the Km in data set [5] amounted to 4 µM.
